The values below come from ChEMBL document CHEMBL1123024, “5,6-Diaryl-2,3-dihydroimidazo[2,1-b]thiazoles: a new class of immunoregulatory antiinflammatory agents” (1985).

What all share (type): functional
Test [1] deals with Rattus norvegicus. As to the kind of experiment: Percent change in nonimmune L3 inflammatory lesions in rat adjuvant-induced arthritis at 50 mg/kg. The essentials: (§1)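 Male Wistar rats received 0.75 mg M. butyricum in paraffin oil intradermally into the left hindpaw. Compounds were given daily po in 0.5% tragacanth from the injection day for 17 days, skipping days 4, 5, 11 and 12. Leg volumes were read by mercury displacement: left leg on day 3, both legs on day 16. Eight treated rats vs 16 vehicle controls; Student's t test. ED25 is the dose giving a 25% volume decrease, from at least three doses, with 95% limits by Fieller's theorem.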

The species entered for test [2] is Mus musculus. As to the kind of experiment: Immunoregulatory activity against mouse contact sensitivity was evaluated as percent change. The method, boiled down:
(§2)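 Male C57B1/6 mice were sensitized with 0.1 mL of 5% oxazolone in absolute ethanol on the clipped abdomen. At 45 h the left hind leg was challenged with 5% oxazolone. Compound was given po in 0.5% tragacanth. Edema was read plethysmographically 24 h later as left minus right leg volume. Six mice vs eight controls; Student's t test.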

In test [3] the test system is Rattus norvegicus. As to the kind of experiment: Percent change in immune R16 inflammatory lesions in rat adjuvant-induced arthritis at 50 mg/kg. The method, boiled down: as §1
Test [4] concerns Rattus norvegicus. As to the kind of experiment: Percent change in nonimmune L16 inflammatory lesions in rat adjuvant-induced arthritis at 50 mg/kg. The method, boiled down:
as §1

Test [5] concerns Rattus norvegicus. As to the kind of experiment: The compound was tested for percent change in immune R16 inflammatory lesions in rat adjuvant-induced arthritis at 50 mg/kg. The essentials:
as §1

Test [6] has as its system Rattus norvegicus. As to the kind of experiment: The compound was tested for percent change in nonimmune L3 inflammatory lesions in rat adjuvant-induced arthritis at 50 mg/kg. The method, boiled down: as §1
For test [7], the species on record is Mus musculus. As to the kind of experiment: Immunoregulatory activity against oxazolone induced mouse contact sensitivity was evaluated as percent change. The essentials:
as §2

The subject of test [8] is Rattus norvegicus. As to the kind of experiment: The compound was tested for percent change in nonimmune L16 inflammatory lesions in rat adjuvant-induced arthritis at 50 mg/kg. The method, boiled down: as §1

As to `COc1ccc(-c2c(-c3ccccc3)nc3n2CCS3)cc1`, the Change is -15% in test [1], 112% in test [2], -6% in test [3] and -11% in test [4].

Take `Fc1ccc(-c2nc3n(c2-c2ccc(F)cc2)CCS3)cc1`: the Change is -39% in test [1], 79% in test [2], -49% in test [3] and -36% in test [4].

Turning to `Oc1ccc(-c2nc3n(c2-c2ccc(O)cc2)CCS3)cc1`, the Change in test [1] is listed as -9%; in test [2] it was 122%; in test [3] it was 9%; in test [4] it was -7%.

Take `COc1ccc(-c2nc(SC)[nH]c2-c2ccc(OC)cc2)cc1`: the Change in test [1] is recorded as -29%; in test [2] it was 52%; in test [3], -38%; in test [4] it was -45%.

For `COc1ccc(-c2nc3n(c2-c2ccc(OC)c(OC)c2)CCS3)cc1OC`, the Change in test [1] is 0%; in test [2] it was 48%; in test [3], 5%; in test [4] it was -2%.

For `Nc1ccc(-c2nc3n(c2-c2ccc(N)cc2)CCS3)cc1`, the Change is -15% in test [1], 36% in test [2], 0% in test [3] and -10% in test [4].

`COc1ccc(-c2nc3n(c2-c2ccc(OC)cc2)C(=O)CS3)cc1`: the Change in test [1] is given as -4%; in test [2] it was 25%; in test [3] it was 0%; in test [4], 4%.

In the case of `Cc1cccc(-c2nc3n(c2-c2cccc(C)c2)CCS3)c1`, the Change in test [1] was -14%; in test [2], 38%; in test [3] it was -5%; in test [4], -13%.

For the compound `COc1ccccc1-c1nc2n(c1-c1ccccc1OC)CCS2`, the Change is on record as 0% in test [1], 95% in test [2], -7% in test [3] and -5% in test [4].

With `COc1ccc(-c2nc3n(c2-c2ccccc2)CCS3)cc1`, the Change is on record as -5% in test [1], 26% in test [2], 1% in test [3] and -10% in test [4].

As to `COc1cc(-c2nc3n(c2-c2cc(OC)c(OC)c(OC)c2)CCS3)cc(OC)c1OC`, the Change in test [1] was -2%; in test [2] it was 75%; in test [3] it was -19%; in test [4], 0%.

Consider `COc1ccc(-c2nc3n(c2-c2ccc(OC)cc2)CCCS3)cc1`, for which the Change was -2% in test [1], 30% in test [2], -20% in test [3] and -4% in test [4].

Consider `CCN(C(C)=O)c1ccc(-c2nc3n(c2-c2ccc(N(CC)C(C)=O)cc2)CCS3)cc1`, for which the Change was -4% in test [1], 43% in test [2], -10% in test [3] and -1% in test [4].

Consider `CC(=O)Nc1ccc(-c2nc3n(c2-c2ccc(NC(C)=O)cc2)CCS3)cc1`, for which the Change in test [1] is listed as 3%; in test [2] it was 78%; in test [5] it was 12%; in test [4] it was -1%.

Regarding `COc1ccc(-c2nc(SC)n(C)c2-c2ccc(OC)cc2)cc1`, the Change in test [1] is -24%; in test [2], 150%; in test [3], -35%; in test [4], -31%.

In the case of `C=CCOc1ccc(-c2nc3n(c2-c2ccc(OCC=C)cc2)CCS3)cc1`, the Change in test [1] is recorded as -2%; in test [2], 71%; in test [3] it was -21%; in test [4] it was -2%.

With `CCSc1nc(-c2ccc(OC)cc2)c(-c2ccc(OC)cc2)[nH]1`, the Change is on record as -31% in test [1], 119% in test [2], -37% in test [3] and -42% in test [4].

Consider `COc1ccc(-c2c(-c3ccc(F)cc3)nc3n2CC[S+]3[O-])cc1` (stereo not given), for which the Change in test [6] is given as -35%; in test [7] it was 65%; in test [5], -39%; in test [8], -39%.

As to `Cc1ccc(-c2nc3n(c2-c2ccc(C)cc2)CCS3)cc1`, the Change in test [1] is on record as -6%; in test [2] it was 86%; in test [3], -7%; in test [4], 0%.

In the case of `CSc1ccc(-c2c(-c3ccc(F)cc3)nc3n2CCS3)cc1`, the Change is listed as -16% in test [1], 122% in test [2], -30% in test [3] and -30% in test [4].

With `CCSc1nc(-c2ccc(OC)cc2)c(-c2ccc(OC)cc2)n1CC`, the Change in test [1] is recorded as -6%; in test [2], 65%; in test [3], -8%; in test [4], -9%.

Turning to `COc1ccc(-c2nc3n(c2-c2ccc(F)cc2)CCS3)cc1`, the Change is given as 11% in test [1], 103% in test [2], 6% in test [3] and -4% in test [4].

For `Brc1ccc(-c2nc3n(c2-c2ccc(Br)cc2)CCS3)cc1`, the Change in test [1] is recorded as -25%; in test [2], 71%; in test [3] it was -46%; in test [4], -42%.

For the compound `Fc1cccc(-c2nc3n(c2-c2cccc(F)c2)CCS3)c1`, the Change in test [1] was -1%; in test [2], 22%; in test [3], 3%; in test [4] it was -1%.

In the case of `COc1ccc(-c2nc3n(c2-c2ccc(OC)c(F)c2)CCS3)cc1F`, the Change in test [1] is 1%; in test [2], 88%; in test [3], -3%; in test [4] it was 0%.

With `COc1ccc(-c2nc3n(c2-c2ccccc2)CCS3)cc1OC`, the Change in test [1] is 8%; in test [2], 82%; in test [3], -6%; in test [4], -1%.

Turning to `CSc1ccc(-c2nc3n(c2-c2ccc(F)cc2)CCS3)cc1`, the Change in test [1] is -14%; in test [2], 44%; in test [3], 6%; in test [4], 0%.

For `CCN(C)c1ccc(-c2nc3n(c2-c2ccc(N(C)CC)cc2)CCS3)cc1`, the Change in test [1] is -31%; in test [2] it was 69%; in test [3] it was -36%; in test [4] it was -41%.

`c1ccc2c(c1)nc1n2CCS1`: the Change in test [1] is listed as -18%; in test [2] it was 51%; in test [3] it was 7%; in test [4], -2%.

As for `CCCCOc1ccc(-c2nc3n(c2-c2ccc(OCCCC)cc2)CCS3)cc1`, the Change in test [1] was determined as 5%; in test [2], 130%; in test [3], 2%; in test [4], 2%.

For the compound `COc1ccc(-c2c(-c3ccccc3)nc3n2CCS3)cc1OC`, the Change came to 5% in test [1], 69% in test [2], 11% in test [3] and 1% in test [4].

Consider `COc1ccc(-c2nc3n(c2-c2ccc(OC)c(C)c2)CCS3)cc1C`, for which the Change in test [1] is on record as -16%; in test [2], 30%; in test [3], -19%; in test [4], -20%.

On to `CC(=O)Oc1ccc(-c2nc3n(c2-c2ccc(OC(C)=O)cc2)CCS3)cc1`, for which the Change was -16% in test [1], 101% in test [2], -17% in test [3] and -12% in test [4].

As for `c1cc2c(cc1-c1nc3n(c1-c1ccc4c(c1)OCO4)CCS3)OCO2`, the Change in test [1] is -18%; in test [2], 16%; in test [3] it was -27%; in test [4], -23%.

`C[S+]([O-])c1ccc(-c2nc3n(c2-c2ccc([S+](C)[O-])cc2)CCS3)cc1` (stereo not given): the Change in test [1] is recorded as -25%; in test [2], 117%; in test [3], -19%; in test [4], -27%.

As for `FC(F)(F)COc1ccc(-c2nc3n(c2-c2ccc(OCC(F)(F)F)cc2)CCS3)cc1`, the Change in test [1] is -13%; in test [2] it was 26%; in test [3], -3%; in test [4], -20%.

On to `CCOc1ccc(-c2nc3n(c2-c2ccc(OCC)cc2)CCS3)cc1`, for which the Change was -22% in test [1], 150% in test [2], -32% in test [3] and -34% in test [4].

With `COc1ccc(-c2cn3c(n2)SCC3)cc1`, the Change in test [1] is -3%; in test [2], 132%; in test [3], -16%; in test [4] it was -10%.

As for `CC(C)(C)C(=O)Nc1ccc(-c2nc3n(c2-c2ccc(NC(=O)C(C)(C)C)cc2)CCS3)cc1`, the Change is reported as -4% in test [1], 15% in test [2], -1% in test [3] and -3% in test [4].

In the case of `Clc1ccc(-c2nc3n(c2-c2ccc(Cl)cc2)CCS3)cc1`, the Change is on record as -18% in test [1], 43% in test [2], -38% in test [3] and -35% in test [4].
